Screening results as filed in PubChem.
V-ATPase pH: alters yeast V-ATPase proton transport | S. cerevisiae, pHLuorin cytosolic pH fluorescence | response, % at 10 µM | actives 0.37% (n = 350,000) | AID 504577; in the data active means response mostly above about 7.3%, no sharp cut-off; inactive means mostly below about 5.4%; further: actives read high
NR2E3 ag-1: NR2E3 (human) agonism; inhibition of corepressor binding, % at 4.78 µM; Q9Y5X4; GST-NR2E3/biotin-RetCOR TR-FRET, 1536-well; actives 0.12% (n = 320,000);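 active means percent inhibition above the cutoff of mean plus 3 SD of all tested compounds, set per screening campaign, cut at about 20% in these data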;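 further: 0% = DMSO wells and 100% = biotin wells as full block of FRET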
Target sequence (Q9Y5X4 whole entry, looked up): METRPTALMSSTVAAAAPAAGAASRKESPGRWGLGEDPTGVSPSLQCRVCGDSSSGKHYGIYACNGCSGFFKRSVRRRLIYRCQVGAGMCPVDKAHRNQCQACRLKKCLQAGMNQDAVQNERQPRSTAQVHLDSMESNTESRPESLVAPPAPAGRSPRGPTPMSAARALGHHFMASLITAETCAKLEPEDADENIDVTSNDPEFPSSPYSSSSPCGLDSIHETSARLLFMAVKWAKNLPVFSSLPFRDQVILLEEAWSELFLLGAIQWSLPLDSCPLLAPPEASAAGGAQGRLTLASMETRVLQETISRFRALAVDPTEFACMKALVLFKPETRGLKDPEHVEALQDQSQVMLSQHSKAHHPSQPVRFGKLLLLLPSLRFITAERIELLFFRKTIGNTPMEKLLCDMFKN
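System: GST-tagged NR2E3 plus biotinylated RetCOR corepressor; Amount: 1.35 nM GST-tagged NR2E3 final; Dosing: single nominal compound dose of 4.8 µM; Schedule: 5 h incubation at 4 °C; Technique: TR-FRET with europium anti-GST and streptavidin-D2, 340 nm excitation; Controls: biotin wells as high control, 0.6% DMSO wells as low control.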
GAA850 FXN act: frataxin GAA850 promoter activation | HEK293 lucGAA850 FXN promoter luciferase reporter, 24 h; percent of 10 µM SAHA response | activation, % at 6 µM | actives 0.56% (n = 360,000);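 active means activation above the average of all compounds screened plus 3 SD, cutoff fixed separately per campaign, cut at about 7.5% in these data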;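 further: 0% = DMSO wells and 100% = 10 µM SAHA wells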
GalR3 antag: blocks the human galanin receptor 3 | HEK293 GalR3-CNG cAMP membrane potential fluorescence; galR3 body fused to GalR1 C-terminus | inhibition, % at 3 µM | O60755 | AID 651719 | actives 0.44% (n = 360,000);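 active means inhibition above the screen-wide average plus 3 SD, cut at about 13% in these data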;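 further: forskolin and galanin both at EC90 stimulate the cells; cAMP rise reported by CNG channel membrane potential dye signal; 0% = forskolin plus galanin with DMSO and 100% = forskolin alone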
Target sequence (O60755 1-299 limits assumed): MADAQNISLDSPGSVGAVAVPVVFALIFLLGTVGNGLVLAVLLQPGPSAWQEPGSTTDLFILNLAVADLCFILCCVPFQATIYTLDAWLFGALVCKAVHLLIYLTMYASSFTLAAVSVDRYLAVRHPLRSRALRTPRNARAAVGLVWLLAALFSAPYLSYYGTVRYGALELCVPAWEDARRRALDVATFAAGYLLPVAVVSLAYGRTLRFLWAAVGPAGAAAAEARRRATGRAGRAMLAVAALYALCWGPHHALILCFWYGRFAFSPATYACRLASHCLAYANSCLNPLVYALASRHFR
NR2E3 ag-2: human photoreceptor-specific nuclear receptor agonism | Q9Y5X4 | CHO-S Gal4-NCOR/VP16-NR2E3 two-hybrid, luciferase | inhibition of corepressor binding, % at 3.98 µM | actives 0.35% (n = 360,000) | AID 602229;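 active means inhibition above the mean of all tested compounds plus 3 SD, cut at about 70% in these data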;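 further: 0% = DMSO with NR2E3 transfected cells and 100% = cells lacking NR2E3 construct; higher means lower luciferase signal from less NR2E3 corepressor binding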
HIV Env fusion: HIV envelope-mediated fusion inhibition. HeLa-JRFL Env/CEM21 cell fusion, luciferase. inhibition, % at 12.3 µM. actives 1.1% (n = 360,000);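 active means mean replicate inhibition score of at least 50 and every replicate individually at or above 50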;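 further: 0% = plate neutral controls and 100% = maraviroc near 300 nM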
GAA30 FXN cntr: activates GAA30 frataxin promoter, counter-screen for GAA850 activators; actives 66% (n = 1,900); activation, % at 6 µM; AID 588350; HEK293 lucGAA30 FXN promoter luciferase, 24 h; DMSO = 0%, 5 µM ipriflavone = 100%; shares compounds with GAA850 FXN act;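 active means mean activation above the mean of solvent-only control wells plus 3 SD, cut at about 22% in these data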;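 further: counterscreen of GAA850 promoter hits where activity marks nonselective or luminescence artifacts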
FXN GAA850 conf: GAA850 FXN promoter activation confirmation | AID 588351 | actives 86% (n = 1,900) | activation, % at 6 µM | shares compounds with GAA850 FXN act | HEK293 lucGAA850 FXN promoter luciferase reporter, 24 h; 100% = activation by SAHA;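 active means mean activation above a set limit taken from the primary screen, cut at about 8% in these data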;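 further: 0% = DMSO wells and 100% = 10 µM SAHA wells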
* marks the source's active call; other numbers are inactive results; ? = inconclusive; . = not tested or not shown; [ ] = another dose, or the depositor's remark. A selection: hits, their analogues and other compounds. The true share with any hit is near 2.2%.

SMILES	V-ATPase pH	NR2E3 ag-1	GAA850 FXN act	GalR3 antag	NR2E3 ag-2	HIV Env fusion	GAA30 FXN cntr	FXN GAA850 conf
C/C(=N\NC(=O)C(c1ccccc1)c1ccccc1)c1ccccn1	0	2	9.6*	3	-1	12	-119	-35
O=C1Nc2ccc(Br)cc2/C1=C/C(=O)c1ccccc1	-3	.	11*	-3	-59	-68	-8	17*
Nc1ccccc1Nc1cc(-c2ccccc2)[nH]n1	-1	.	9.3*	3	-36	10	92*	54*
Fc1cccc(F)c1/C=C/c1ccc2ccccc2n1	-2	-2	8.0*	6	-178	-246	108*	34*
C[C@H](O)C#Cc1cnc2c(c1)C(=O)N([C@H](C)CO)C[C@H](C)[C@@H](CN(C)C(=O)Nc1ccc(C(F)(F)F)cc1)O2	.	.	.	.	.	-2[16.7 µM]	.	.
OC12CCCCC1C(c1ccc3c(c1)OCO3)N(Cc1cccc(F)c1)CC2 (stereo not given)	1	.	12*	-4	-6	.	20	13*
CCN(CC)S(=O)(=O)c1cc(NC(=O)CN2C(=O)NC(C)(c3ccccc3)C2=O)ccc1C (stereo not given)	2	0	-1	1	-14	6	.	.
C[C@@H]1CCCCO[C@H](CN(C)Cc2ccc3c(c2)OCO3)[C@H](C)CN([C@@H](C)CO)C(=O)c2cc(NC(=O)c3ccncc3)ccc2O1	.	.	.	.	.	-1[16.7 µM]	.	.
Cc1cc(NC(=O)C(C)SCC(=O)Nc2cc(C(F)(F)F)ccc2N2CCCCC2)no1 (stereo not given)	0	-2	9.1*	-9	-18	74*	24*	16*
C[C@@H]1CN([C@@H](C)CO)S(=O)(=O)c2ccc(C3=CCCCC3)cc2O[C@@H]1CN(C)Cc1ccccc1	.	.	.	.	.	24[16.7 µM]	.	.
C[C@@H]1CN([C@H](C)CO)C(=O)Cc2cc(NC(=O)C3CCCCC3)ccc2O[C@@H]1CN(C)Cc1ccc(C(=O)O)cc1	.	.	.	.	.	13[16.7 µM]	.	.
CC(C)c1ccc(N(C(=O)c2csnn2)C(C(=O)NC2CCCC2)c2ccncc2)cc1 (stereo not given)	2	4	20*	-9	-145	77*	67*	24*
C/C=C/c1ccc(OCCCCN(C)Cc2ccccc2)c(OC)c1	1	2	9.5*	-6	-10	?	16	13*
COc1ccc(NC(=O)N(C)C[C@@H]2Oc3ccc(N(C)C)cc3CC(=O)N([C@@H](C)CO)C[C@H]2C)cc1	.	.	.	.	.	-6[16.7 µM]	.	.
COc1cc(OC)cc(-c2cc3cc(F)ccc3cn2)c1	-4	.	8.0*	-2	-120	30	95*	36*
CC(=O)N(Cc1ccc(F)cc1)c1cccc(C)c1C	.	0	-3	-5	10	10	.	.
COc1ccccc1-c1nnc(SCC(=O)Nc2ccc(Cl)cc2Cl)o1	-3	-3	1	-4	-8	-83	.	.
Cc1ccccc1NC(=O)N1CCCC(c2nc(-c3ccc(C(C)C)cc3)no2)C1 (stereo not given)	-1	0	9.2*	-7	-81	.	61*	28*
O=C(CSc1nnc(CNc2ccc(F)cc2)o1)N1CCN(C(=O)c2ccco2)CC1	0	1	-1	-8	0	.	.	.
COc1ccc(-c2cc(-c3cc(C)ccc3O)[nH]n2)cc1	1	1	13*	-7	-126	-10	53*	46*
COCCCNc1nc2c(-c3ccc(C)cc3)nnn2c2ccccc12	-15	4	7.7*	-3	-90	-11	92*	39*
O=C(NCCc1ccccc1)c1coc(=O)c(Br)c1	-8	.	8.0*	-7	28	-194	-2	21*
Cc1cc(-c2nc3cccnc3s2)ccc1NS(=O)(=O)c1ccc2c(c1)OCCO2	0	3	0	.	2	-10	.	.
O=C1[C@H]2[C@@H](c3ccc(F)cc3)N3C(=O)N(c4cccc(Cl)c4)C(=O)[C@@]3(Cc3ccccc3)[C@H]2C(=O)N1C1CCCCC1	-2	3	9.3*	-6	1	14	13	7
COC(=O)CN1C(=O)C(C)=C(c2ccc(C)cc2)S1(=O)=O	-1	-1	13*	-7	-16	.	26*	8.2*
SMILES	V-ATPase pH	NR2E3 ag-1	GAA850 FXN act	GalR3 antag	NR2E3 ag-2	HIV Env fusion	GAA30 FXN cntr	FXN GAA850 conf
C[C@@H]1CN([C@H](C)CO)C(=O)c2cc(NS(=O)(=O)c3ccc(Cl)cc3)ccc2O[C@@H](C)CCCCO[C@@H]1CN(C)C(=O)c1ccccc1	.	.	.	.	.	-17[16.7 µM]	.	.
COc1ccc(CNC(=O)C(C)N2CCN(S(=O)(=O)c3ccccc3F)CC2)cc1 (stereo not given)	5	5	0	-2	12	-17	.	.
CNc1nc(NCCOc2ccccc2Cl)c2sccc2n1	.	.	9.0*	-10	4	31	24*	11*
COc1ccc(-c2cc(C(=O)NC(C)C)no2)cc1	-3	-3	8.1*	-6	-148	-109	106*	32*
CCOC(=O)c1ccc(S(=O)(=O)NC2CC2)cc1	-2	0	0	-9	-20	16	.	.
Cc1ccc(N=c2c([N+](=O)[O-])nn(-c3ccc4c(c3)OCCO4)n2O)c(Cl)c1	.	-1	.	.	.	.	.	.
C[C@@H]1CN([C@@H](C)CO)C(=O)Cc2cc(NC(=O)c3ccncc3)ccc2O[C@@H]1CN(C)S(C)(=O)=O	.	.	.	.	.	7[16.7 µM]	.	.
CO[C@H]1CC[C@@H]2CCOc3c(C#N)cccc3C(=O)N(C)C[C@@H](C)C(=O)N(C)C[C@@H]1O2	.	.	.	.	.	-4[16.7 µM]	.	.
O=C(C1=C[C@@H](c2ccc(C(F)(F)F)cc2)C[C@@H](OCc2ccc(CO)cc2)O1)N1CCCCCCC1	.	.	.	.	.	0[16.7 µM]	.	.
Cc1nn(C)c(C)c1S(=O)(=O)NC1CCCC1	3	4	1	1	12	.	.	.
C[C@@H]1CN([C@@H](C)CO)C(=O)c2c(c3ccccc3n2C)-c2ccccc2CO[C@@H]1CN(C)Cc1cccnc1	.	.	.	.	.	-7[16.7 µM]	.	.
C[C@@H]1CCCCO[C@H](CN(C)Cc2ccc3c(c2)OCO3)[C@@H](C)CN([C@H](C)CO)C(=O)c2cc(NS(=O)(=O)c3ccccc3)ccc2O1	.	.	.	.	.	-35[16.7 µM]	.	.
O=C(Cn1ncc(Cl)c(Cl)c1=O)Nc1ccc2c(c1)OCO2	5	5	11*	-3	13	-1	8	12*
CCCCn1cnc2c(SCc3ccccc3F)nc(N)nc21	3	.	8.3*	4	-44	-13	57*	25*
